VLA-4 inh: inhibition in human VLA-4 binding assay, primary screen, VLA-4 allosteric modulator project, MLPCN library, flow cytometry, VLA-4 expressing cells | Integrin alpha-4 (Homo sapiens), P13612 | ligand binding flow cytometry | inhibition, % (about 7 µM as worked out from the volumes in the protocol) | 330,000 tested, 0.2% active | AID 2557, 2010; in the data active = inhibition above about 50%
TAAR1 antagonist: human TAAR1 antagonists, primary screen, Fluo-8 calcium fluorescence, CHO RD-HGA16 cells | Trace amine-associated receptor 1 (Homo sapiens), Q96RJ0 | antagonist | inhibition, % at 3 µM | 360,000 tested, 1.5% active;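 active = inhibition above a per-plate cutoff, the mean inhibition of test compounds on that plate plus 3 SD, cut at about 49% in these data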
Target sequence (Q96RJ0 whole entry, looked up): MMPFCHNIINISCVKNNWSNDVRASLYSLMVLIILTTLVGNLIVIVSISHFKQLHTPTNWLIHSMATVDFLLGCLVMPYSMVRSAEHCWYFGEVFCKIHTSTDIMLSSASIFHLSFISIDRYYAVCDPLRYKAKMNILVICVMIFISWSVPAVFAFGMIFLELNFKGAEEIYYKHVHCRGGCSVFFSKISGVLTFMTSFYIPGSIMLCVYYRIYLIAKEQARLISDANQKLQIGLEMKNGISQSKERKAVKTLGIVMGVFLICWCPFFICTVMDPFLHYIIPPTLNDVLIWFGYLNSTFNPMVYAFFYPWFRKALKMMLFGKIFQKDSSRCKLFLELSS
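Material: CHO RD-HGA16 cells bearing hTAAR1; compound dosing: one-point dosing, 3 µM nominal final; schedule: dye loading 75 min at 37 °C, then 30 min room temperature; measured by: calcium fluorescence with Fluo-8; control set: vehicle and agonist controls; replication: n of 1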
TAAR1 ag: human TAAR1 agonists, primary screen, Fluo-8 calcium fluorescence, CHO RD-HGA16 cells; activation, % at 3 µM; vehicle wells 0%, saturating PEA agonist 100%; AID 624467, 2012; 360,000 tested, 0.99% active;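 active = activation above the mean activation of all test compounds in the run plus 3 SD, cut at about 38% in these data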
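Test system: RD-HGA16 (CHO) cells co-expressing Gα16 and hTAAR1 / Benchmarks: DMSO vehicle as 0%, PEA at EC100 as 100% / Repeats: no replicates (n 1) / Measure: % activation from peak over basal fluorescence ratio, DMSO-to-PEA scaled / Timing: 17-24 h plating, Fluo-8 75 min 37 °C, 30 min RT / Technique: kinetic Fluo-8 calcium fluorescence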
Rce1 inhib: yeast Rce1p protease inhibitors, primary screen, biochemical, fluorescence, cell-free homogeneous | AID 2563, 2010 | yeast membranes, quenched prenylated peptide cleavage fluorescence | calls only | 290,000 tested, 0.27% active;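 active = fall in fluorescence gain of 50% or more versus controls, with final raw signal at or below 3038400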
Target sequence (Q03530 whole entry, looked up): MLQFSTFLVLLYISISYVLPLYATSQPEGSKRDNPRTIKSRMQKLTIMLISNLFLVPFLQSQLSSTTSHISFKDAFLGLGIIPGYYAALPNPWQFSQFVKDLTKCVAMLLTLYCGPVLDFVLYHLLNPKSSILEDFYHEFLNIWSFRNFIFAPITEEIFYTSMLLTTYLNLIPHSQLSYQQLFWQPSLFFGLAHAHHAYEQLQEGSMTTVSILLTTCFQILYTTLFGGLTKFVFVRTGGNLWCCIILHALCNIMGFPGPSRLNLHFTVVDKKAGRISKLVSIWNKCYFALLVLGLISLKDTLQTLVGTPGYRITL
Platelet DG rel: inhibitors of platelet dense granule secretion, primary screen, cell-based, MLPCN, human platelets. human platelet-rich plasma, SFLLRN dense granule ATP release, luminescence. inhibition, %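 (compounds screened at 7.5 µM in platelet-rich plasma)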. 300,000 tested, 0.22% active;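 active = mean replicate score, as percent of positive control, at or above 50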
TAAR1 ag confirm: human TAAR1 agonists, retest of hits, confirmation, Fluo-8 calcium fluorescence, CHO RD-HGA16 cells; shares compounds with TAAR1 ag; scaled: DMSO 0%, maximal phenethylamine 100%; activation, % at 3 µM; 2,400 tested, 82% active; AID 651783, 2012;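 active = activation above a cutoff set at the run's mean compound activation plus 3 SD, cut at about 39% in these data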
Ga16 ag counter: nonselective calcium mobilization agonists, CHO-Ga16 cells, counter-screen for hTAAR1 agonist project, cell-based, fluorescence, CHO-Ga16 parental line | shares compounds with TAAR1 ag | Fluo-8 calcium fluorescence; normalized to maximal ATP response, DMSO zero | activation, % at 3 µM | 2,400 tested, 50% active | AID 651787, 2012;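 active = activation above the run cutoff, the mean activation over all tested wells plus 3 SD, cut at about 12% in these data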
TAAR1 desensitize: TAAR1 desensitization by agonist hits, confirmation, counter-screen for TAAR1 agonist project, cell-based, fluorescence, tachyphylaxis; inhibition, % at 3 µM; AID 651951, 2012; CHO RD-HGA16 hTAAR1, Fluo-8 calcium, beta-PEA response inhibition; 2,400 tested, 46% active; shares compounds with TAAR1 ag;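 active = inhibition above the run cutoff, the mean inhibition of all test compounds plus 3 SD, cut at about 49% in these data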;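 also: beta-PEA stimulus applied at its EC80; loss of beta-PEA calcium signal after compound pretreatment read as receptor desensitization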
Ga16 nonsel ant: inhibition of ATP-evoked calcium response in CHO-Ga16 cells, counter-screen for TAAR1 agonist project, cell-based, fluorescence; shares compounds with TAAR1 ag; CHO-Ga16 ATP-induced calcium, Fluo-8 fluorescence; inhibition, % at 3 µM; 2,400 tested, 39% active; AID 651952, 2012;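 active = inhibition above the plate's mean compound inhibition plus 3 SD, computed per plate, cut at about 22% in these data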
Of the large screens only hits and unclear results are named; the others gave an inactive call (follow-up assays come after a bar, where shown). The list is not random: actives were taken first. Their share in the collection is about 2.6%.

OC[C@@H]1CN(CCN2CCOCC2)C[C@H](n2cnc3c(NCc4ccc(F)cc4)ncnc32)O1	none (no result: VLA-4 inh, Rce1 inhib, Platelet DG rel)
O=C1/C(=C\c2cccc(O)c2)SC(=S)N1Cc1ccccc1	none
O=C(Nc1ccc(F)cc1F)c1cc(-c2ccco2)on1	none
OCCNc1nc(Nc2ccc(O)cc2)nc2ccccc12	TAAR1 antagonist 59, TAAR1 ag 88 | TAAR1 ag confirm 97 | Ga16 ag counter inactive | TAAR1 desensitize 95 | Ga16 nonsel ant inactive
NC(=Nc1ccc(Br)cc1)c1ccccc1	TAAR1 ag 49.8 | TAAR1 ag confirm 55.3 | Ga16 ag counter 27.3 | TAAR1 desensitize inactive | Ga16 nonsel ant inactive
CC1(C)OC(=O)C2=C(C[C@@H](C3CCCCC3)O[C@H]2c2ccc(F)cc2)O1	none (no result: VLA-4 inh, Rce1 inhib, Platelet DG rel)
Cc1ccc(Cl)c(NC(=O)COC(=O)CNS(=O)(=O)/C=C/c2ccccc2)c1Cl	TAAR1 ag 73.1 | TAAR1 ag confirm inactive | Ga16 ag counter inactive | TAAR1 desensitize inactive | Ga16 nonsel ant inactive
O=C(/C=C/[C@H]1O[C@@H](n2ccc(=O)[nH]c2=O)[C@H](O)[C@@H]1O)NCCCc1ccccc1	none (no result: VLA-4 inh, Rce1 inhib, Platelet DG rel)
COc1ccc(-n2nc3c(N4CCC(C(=O)NCc5ccccc5C)CC4)nnc(C)c3c2C)cc1	none (no result: TAAR1 antagonist, TAAR1 ag)
Nc1nc2c(ncn2[C@@H]2O[C@H](CNCc3cnc(N4CCOCC4)s3)[C@@H](O)[C@H]2O)c(=O)[nH]1	none (no result: VLA-4 inh, Rce1 inhib, Platelet DG rel)
COc1cccc(NC(=O)N2CCc3ccccc3C2)c1	TAAR1 ag 46 | TAAR1 ag confirm 53 | Ga16 ag counter inactive | TAAR1 desensitize inactive | Ga16 nonsel ant inactive
CCC1=NN2C(=N)/C(=C/c3cc(C)n(Cc4ccccc4)c3C)C(=O)N=C2S1	TAAR1 antagonist 91, TAAR1 ag 104 | TAAR1 ag confirm 104 | Ga16 ag counter 72 | TAAR1 desensitize 95 | Ga16 nonsel ant 77
O=C(OCCN1C(=O)c2cccc3c(N4CCOCC4)ccc(c23)C1=O)c1ccccc1Cl	TAAR1 antagonist 105, TAAR1 ag 128 | TAAR1 ag confirm 93 | Ga16 ag counter 94 | TAAR1 desensitize 95 | Ga16 nonsel ant 86
COCCNc1nc(Oc2ccc(CC(=O)OC)cc2)c2sc(-c3ccccc3)cc2n1	none (no result: VLA-4 inh, Rce1 inhib, Platelet DG rel)
FC(F)(F)c1cccnc1Oc1ccc(C2=NCCS2)cc1	TAAR1 antagonist 57, TAAR1 ag 84 (no result: Platelet DG rel) | TAAR1 ag confirm 58 | Ga16 ag counter 58 | TAAR1 desensitize 62 | Ga16 nonsel ant 43
Cc1cc(/C=C2/NC(=O)NC2=O)c(C)n1-c1sc2c(c1C#N)CCCC2	TAAR1 ag 63 | TAAR1 ag confirm 46 | Ga16 ag counter 19 | TAAR1 desensitize inactive | Ga16 nonsel ant inactive
CC(C)(C)c1cc(C2=CSC3=NCCN23)cc(C(C)(C)C)c1O	none (no result: TAAR1 antagonist, TAAR1 ag)
O=C(NC1CCCCC1)c1noc2c1CCCCC2	none
O=C(Nc1cccn(Cc2ccccc2)c1=O)NC1CCCCC1	TAAR1 ag 43 | TAAR1 ag confirm 77 | Ga16 ag counter 40 | TAAR1 desensitize inactive | Ga16 nonsel ant inactive
O=C(CCN1Cc2ccccc2C1)c1ccc2c(c1)OCCO2	TAAR1 ag 38.2 | TAAR1 ag confirm 67.8 | Ga16 ag counter inactive | TAAR1 desensitize inactive | Ga16 nonsel ant inactive
Oc1cccc(N2CCN(c3cccc(O)c3)CC2)c1	none (no result: VLA-4 inh, Rce1 inhib, Platelet DG rel)
CCCCCCC(=O)NNC(=O)c1c(O)c2ccccc2n(CC)c1=O	none
CCCOc1ccc(-c2c(C(=O)N/N=C(\C)c3cccs3)nnn2-c2nonc2N)cc1	TAAR1 ag 53.2 | TAAR1 ag confirm 55.8 | Ga16 ag counter 21.8 | TAAR1 desensitize inactive | Ga16 nonsel ant inactive
Cc1ccc(C(=O)N/C(=C\c2ccccc2)C(=O)NCCCn2ccnc2)cc1	none
O=C(c1cn(-c2ccccc2)nc1-c1cccs1)N1CCOCC1	none
CC(=O)c1cccc(OCC(O)CNCC2COc3ccccc3O2)c1 (stereo not drawn)	TAAR1 ag 46 | TAAR1 ag confirm 70 | Ga16 ag counter inactive | TAAR1 desensitize inactive | Ga16 nonsel ant inactive
O=C(O)CC1NCCc2ccccc21 (stereo not drawn)	none
CC(=O)n1cc([C@H]2C=C(C(N)=O)O[C@@H](OCc3ccc(CO)cc3)C2)c2ccccc21	TAAR1 antagonist 81.0, TAAR1 ag 77.9 | TAAR1 ag confirm 74.3 | Ga16 ag counter 34.3 | TAAR1 desensitize 66.0 | Ga16 nonsel ant 39.3
Cc1ccc(S(=O)(=O)SCCCSS(=O)(=O)c2ccc(C)cc2)cc1	none (no result: VLA-4 inh, Rce1 inhib, Platelet DG rel)
CCCc1nn2c(=O)cc(CSCC(=O)Nc3ccc(F)cc3)nc2s1	none
CN1CCN(c2nc3cc(C(F)(F)F)ccc3n3cccc23)CC1	TAAR1 ag 61.8 | TAAR1 ag confirm 82.7 | Ga16 ag counter 20.3 | TAAR1 desensitize inactive | Ga16 nonsel ant inactive
Cc1cc(C(=O)N/N=C/c2c(C)[nH]c3ccccc23)n[nH]1	none
COC(=O)C1=C(C)N(Cc2cccc(C(F)(F)F)c2)C(=NCc2ccc(OC)cc2)NC1c1cccc(F)c1 (stereo not drawn)	TAAR1 antagonist 55, TAAR1 ag 43 (no result: VLA-4 inh, Rce1 inhib, Platelet DG rel) | TAAR1 ag confirm 42 | Ga16 ag counter 24 | TAAR1 desensitize 51 | Ga16 nonsel ant 42
COc1cc(/C=C2/SC(=NCc3ccccc3)N(Cc3ccccc3)C2=O)ccc1O	none
OC[C@@H]1CN(CCc2ccccc2)C[C@H](n2cnc3c(NCc4ccc(F)cc4)ncnc32)O1	TAAR1 ag 66 (no result: VLA-4 inh, Rce1 inhib, Platelet DG rel) | TAAR1 ag confirm 75 | Ga16 ag counter inactive | TAAR1 desensitize inactive | Ga16 nonsel ant inactive
Cc1ccc(-c2nc(CS(=O)(=O)CC(=O)N3CCCCCC3)c(C)o2)cc1	none
Cc1c(Br)c([N+](=O)[O-])nn1CC(=O)N1CCc2ccccc2C1	TAAR1 ag 62.9 | TAAR1 ag confirm 59.9 | Ga16 ag counter inactive | TAAR1 desensitize inactive | Ga16 nonsel ant inactive
COc1ccc(CCNC(=O)C2CC3Cn4c(nc5cc(Cl)c(Cl)cc54)C3N2C)cc1 (stereo not drawn)	none

Screening data (PubChem)
